Compound activity as filed in PubChem BioAssay.
In the library only some 2.9% were active in any assay of this set; here they are far more common.
S100A4 MyoIIA = S100A4-myosin IIA interaction inhibition | P26447 | S100A4/TAMRA-MyoIIA peptide fluorescence polarization | inhibition, % at 10.7 µM | hit rate 0.14% among 360,000 | AID 652163;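 active means mean inhibition of at least 70% across replicates, with every replicate also reaching that level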
Target sequence (P26447 whole entry, looked up): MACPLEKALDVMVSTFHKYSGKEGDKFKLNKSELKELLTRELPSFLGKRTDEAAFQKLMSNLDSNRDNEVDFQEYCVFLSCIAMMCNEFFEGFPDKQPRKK
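assay system = human S100A4 monomer with TAMRA-labelled myosin IIA peptide | also added = labelled myosin peptide probe, 5 nM | incubation = 5 min between mix addition and reading | control set = DMSO and TFP controls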
Statin myotox sup = suppressors of simvastatin-induced myotoxicity in C2C12 myotubes | rescue of ATP level, % at 7.49 µM | ATP luminescence, 48 h; scaled: DMSO 0, geranylgeraniol control 100 | hit rate 0.78% among 330,000;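 active means mean ATP rescue above about 67%, or every replicate alone reaching that limit, limit read from the data, passing the limit was not always enough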;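 further: myotubes were challenged with 10 µM simvastatin during compound exposure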
SIRT5 inh = sirtuin-5 (human) deacylase inhibition; hit rate 1.1% among 330,000; inhibition, % at 15 µM; Q9NXA8; Purified SirT5, succinyl-peptide AMC, trypsin-coupled fluorescence; in the data active means inhibition above about 15%
Target sequence (Q9NXA8 whole entry, looked up): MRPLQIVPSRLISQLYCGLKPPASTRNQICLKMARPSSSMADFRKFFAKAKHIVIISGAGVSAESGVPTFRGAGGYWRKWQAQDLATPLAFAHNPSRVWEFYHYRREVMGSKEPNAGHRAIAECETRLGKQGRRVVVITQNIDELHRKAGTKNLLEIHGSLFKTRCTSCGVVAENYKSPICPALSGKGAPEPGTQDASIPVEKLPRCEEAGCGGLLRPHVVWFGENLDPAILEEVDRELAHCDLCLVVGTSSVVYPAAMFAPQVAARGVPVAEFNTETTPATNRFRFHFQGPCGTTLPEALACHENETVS
DENV2 CPE rescue = inhibitors of DENV2 cytopathic effect; DENV2-infected cells, cytopathic effect rescue, plate reader; CPE inhibition, % at 9.99 µM; hit rate 1.7% among 350,000; in the data active means CPE inhibition above about 20%, passing the limit was not always enough; tested in BHK-21 cells;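 further: 0% = median of neutral control wells and 100% = median of positive control wells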
PGC1a acetyl inh = modulators of PGC1a acetylation; U2OS PGC1a acetylation, AlphaScreen anti-acetyl-lysine; with virally co-expressed GCN5 acetyltransferase; inhibition, % at 15.6 µM; hit rate 0.17% among 350,000; AID 651687;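 active means every replicate shows inhibition of at least 40%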;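 further: 0% = neutral control wells and 100% = positive control wells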
Starred values were filed as active, the others as inactive; . = no result given.

SMILES	S100A4 MyoIIA	Statin myotox sup	SIRT5 inh	DENV2 CPE rescue	PGC1a acetyl inh
CN1[C@@H]2c3ccc(C4=CCCC4)c(=O)n3C[C@@H]2[C@@H](CO)[C@@H]1C(=O)NCc1ccccc1F	1.0	12.3	0.4	50.2*	.
COc1ccc(NC(=O)Nc2ccc3c(c2)CC(=O)N([C@H](C)CO)C[C@H](C)[C@H](CN(C)S(=O)(=O)c2cn(C)cn2)O3)cc1	9.3	-0.6	5.4	26.7*	13.1
CCC(=O)Nc1ccc2c(c1)OC[C@@H](C)N(C(C)=O)C[C@H](C)[C@H](OC)CN(C)C2=O	10.0	-6.7	-2.5	27.4*	4.1
COCCCNC(=O)c1c(N)n(-c2cccc(S(N)(=O)=O)c2)c2nc3ccccc3nc12	.	-2.5	.	.	-7.1
O=C(CCn1c2c(c3ccccc31)CCCC2)NNC(=O)c1ccc(Cl)c([N+](=O)[O-])c1	2.7	.	26.9*	.	.
O=C(C[C@H]1CC[C@@H]2[C@H](COC[C@H](O)CN2S(=O)(=O)c2ccc(Cl)cc2)O1)NCCN1CCCC1	-4.1	-5.2	-3.0	5.6	0.0
C/C=C/c1cnc2c(c1)C(=O)N([C@@H](C)CO)C[C@@H](C)[C@H](CN(C)C(=O)Nc1c(C)noc1C)O2	0.2	-12.9	-5.5	3.4	-4.1
O=C(Nc1ccc2oc(-c3ccncc3)nc2c1)c1ccc([N+](=O)[O-])o1	-3.2	145.5*	-1.4	-3.0	.
O=C(NC[C@@H]1[C@H](c2ccccc2)[C@@H](CO)N1C(=O)Cc1cccnc1)C1CC1	4.0	-5.3	-1.1	-6.1	-3.7
CCC(=O)N[C@H]1CC[C@H](CC(=O)OC)O[C@@H]1CO	-25.7	6.7	-1.6	-4.9	0.4
CC(C)(C)OC(=O)N1CCC(C(=O)N[C@H](Cc2ccccc2)C(=O)O)CC1	.	-1.6	.	.	.
COc1ccc(CN(C)C[C@H]2Oc3c(NS(=O)(=O)c4ccc(C)cc4)cccc3C(=O)N([C@H](C)CO)C[C@@H]2C)cc1	-0.1	-1.3	0.6	31.3*	-7.8
CC(C)(CO)CNC(=O)CCc1nnc(CCCc2ccccc2)o1	4.2	.	2.7	0.6	.
COc1ccc2c(c1)OC[C@H]1[C@H]2N2C(=O)c3cc(OC)ccc3NC(=O)[C@@]2(C)[C@H]1c1ccccc1	-1.5	-0.6	.	47.2*	-19.8
Cn1ccc2c(N3CCOCC3)cc3c(c21)C1CCC3O1 (stereo unspecified)	24.4	0.4	-13.5	48.0*	12.3
CSC(=NS(=O)(=O)c1ccc(N)cc1)NS(=O)(=O)c1cccs1	-17.0	.	53.3*	-10.2	7.2
C[C@@H]1CN([C@@H](C)CO)C(=O)c2cc(NS(=O)(=O)c3cn(C)cn3)ccc2O[C@@H](C)CCCCO[C@H]1CN(C)Cc1ccc(C(=O)O)cc1	14.0	.	-4.2	6.2	0.7
CCOc1ccc(N(CC(=O)NCC2CCCO2)C(=O)CCC(=O)Nc2nccs2)cc1 (stereo unspecified)	-0.2	9.0	16.7*	2.0	-2.6
C[C@H]1CN([C@@H](C)CO)C(=O)Cc2cc(NC(=O)Cc3cn(C)c4ccccc34)ccc2O[C@@H]1CN(C)Cc1ccc(Cl)c(Cl)c1	-1.5	142.3*	-1.9	-3.9	-7.6
C[C@@H]1CN([C@@H](C)CO)S(=O)(=O)c2ccc(C#CC3CCCC3)cc2O[C@H]1CN(C)C	-0.2	-56.3	1.7	22.0*	.
COCc1cccc(-c2csc(C(N)c3ccc(F)c(F)c3)n2)c1 (stereo unspecified)	-3.7	2.1	.	21.1*	-3.0
O=C(CC1CC1)N[C@@H]1CC[C@H](CCNS(=O)(=O)c2ccc(Cl)cc2)O[C@H]1CO	-4.5	-0.4	-1.2	0.0	64.5*
CCCNC(=O)[C@H]1[C@H](CO)[C@H]2Cn3c(ccc(/C=C/c4ccccc4)c3=O)[C@@H]1N2C(C)=O	4.3	8.5	-124.6	11.0	.
COc1ccccc1C(=O)N1CCC2CCN(C(=O)c3ccccc3)C2C1 (stereo unspecified)	11.1	.	.	-0.5	.
CCc1c(C)nn(C(=O)/C(C#N)=C\N(C)C)c1C	-2.8	.	16.3*	-1.9	-10.9
SMILES	S100A4 MyoIIA	Statin myotox sup	SIRT5 inh	DENV2 CPE rescue	PGC1a acetyl inh
COc1cccc(-c2ccc3c(c2)[C@@H]2[C@@H](CCN2C(=O)c2cccc(F)c2)[C@@H](CO)N3)c1	-1.0	-27.6	1.2	28.4*	-2.2
Cc1noc(C)c1S(=O)(=O)N(C)C[C@@H]1Oc2ccc(NC(=O)CCC(F)(F)F)cc2CC(=O)N([C@@H](C)CO)C[C@H]1C	-0.5	-9.1	-1.4	2.1	6.3
CCCCN(C=O)c1c(CC)nc2ccc(C(=O)N3CCN(C(C)=O)CC3)cn12	0.6	0.7	-1.8	0.4	-1.7
Cc1ccc(S(=O)(=O)Nc2ccc3c(c2)C(=O)N([C@@H](C)CO)C[C@H](C)[C@@H](CN(C)C(=O)Nc2cccc4ccccc24)OCCCC[C@@H](C)O3)cc1	-4.0	.	15.8*	1.4	-18.8
O=C(OCC(=O)c1c[nH]c2ccccc12)c1cncc(Br)c1	-5.4	3.4	2.8	-6.3	.
CCC(=O)N1[C@H](CO)[C@H]2c3ccccc3N(C(=O)CC(F)(F)F)C[C@H]21	5.5	7.3	-1.5	3.7	2.9
C[C@@H]1CCCCO[C@@H](CN(C)S(=O)(=O)c2ccc(F)cc2)[C@@H](C)CN([C@@H](C)CO)C(=O)c2cc(NC(=O)Nc3cccc4ccccc34)ccc2O1	-20.9	37.3	-0.5	-9.6	1.8
CCc1ccc(NC(=O)C2CCCN(S(=O)(=O)c3ccc4c(c3)CCCN4C(C)=O)C2)cc1 (stereo unspecified)	1.1	11.6	1.0	2.8	-6.7
COCC(=O)N(C)C[C@H]1Oc2ncc(Br)cc2C(=O)N([C@H](C)CO)C[C@H]1C	3.9	8.4	-1.1	1.6	6.7
O=C(NCC[C@@H]1CC[C@@H](NC(=O)c2cnccn2)[C@@H](CO)O1)Nc1ccc(F)cc1	8.2	12.1	-0.4	10.9	-0.8
COc1ccc(S(=O)(=O)N(C)C[C@@H]2OCCCC[C@H](C)Oc3ccc(NS(=O)(=O)c4ccc(F)cc4)cc3C(=O)N([C@@H](C)CO)C[C@H]2C)cc1	-1.4	-0.2	17.4*	-6.2	2.2
C[C@H](CO)N1C[C@H](C)[C@H](CN(C)C(=O)C2CCCCC2)OCCCC[C@H](C)Oc2ccc(NC(=O)Nc3cccc4ccccc34)cc2C1=O	-15.8	.	6.6	9.3	2.6
CCC(=O)Nc1ccc2c(c1)C(=O)N(C)C[C@@H](OC)[C@H](C)CN(Cc1ccccc1)[C@@H](C)CO2	-6.0	6.3	-1.8	37.4*	-6.0
O=C(NC1CCCCC1)C1CCC(=O)N(C2CC2)C1 (stereo unspecified)	-3.1	3.2	7.6	-8.7	-5.9
COc1ccc(NC(=O)Nc2ccc3c(c2)CC(=O)N([C@H](C)CO)C[C@@H](C)[C@H](CN(C)S(=O)(=O)c2ccc(OC)cc2)O3)cc1	2.9	-0.9	2.4	-7.5	-3.2
Cc1cc(C(=O)COC(=O)CN=C2NS(=O)(=O)c3ccccc32)c(C)n1CCc1ccc(Cl)cc1	-1.1	112.4*	.	16.8	-2.8
Cc1cccc(N(CC(=O)Nc2ccc(CC#N)cc2)S(C)(=O)=O)c1	0.9	.	-1.4	.	-8.5
O=C(N[C@@H]1CC[C@@H](CCn2cc(C3CCCC3)nn2)O[C@H]1CO)c1cccnc1	-10.4	.	-5.8	29.3*	4.1
COC(=O)c1nc(-n2nc(C)cc2C)ccc1Cl	.	9.7	.	.	3.9
CCC(=O)NCCn1c(C)cc2ccccc21	.	-11.2	.	.	1.8
